Measured values as given in publication PMC9977399 (Chemical Science, 2023).

Legend:
caspase 6 [1] = target: T1, caspase 6 (Homo sapiens, UniProt P55212); experiment: kobs/I inhibition parameter of AOMK inhibitors; type: biochemical; settings: substrate Ac-VEID-ACC 100 μM, 37 °C
T1 sequence (P55212 24-179 limits assumed): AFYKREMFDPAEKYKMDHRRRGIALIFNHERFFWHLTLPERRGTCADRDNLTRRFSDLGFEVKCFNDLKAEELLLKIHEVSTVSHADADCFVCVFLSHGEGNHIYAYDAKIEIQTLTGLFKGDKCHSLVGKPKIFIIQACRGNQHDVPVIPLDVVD
T1 sequence (P55212 194-293 limits assumed): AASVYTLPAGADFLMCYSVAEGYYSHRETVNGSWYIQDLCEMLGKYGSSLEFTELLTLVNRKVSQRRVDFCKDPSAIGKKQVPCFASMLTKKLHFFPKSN
Summary of the method: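 Recombinant human caspase 6 was active-site titrated with zVAD-fmk and preactivated 15 min at 37 °C in sucrose/PIPES/NaCl/EDTA/DTT buffer, pH 7.2–7.4. Serial inhibitor dilutions with substrate were pre-equilibrated 15 min at 37 °C, then enzyme was added. ACC fluorescence (ex 355/em 460 nm) was read for 30 min from start under pseudo-first-order conditions. Second-order kobs/I: at least three independent runs, mean ± SD.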

[2] = test system: lamin A processing in staurosporine-treated Jurkat T cells; experiment: western blot of lamin A processing upon inhibitor treatment; type: cell-based, human; settings: inhibitor 5 or 25 μM, 2 h preincubation, staurosporine 5 μM, 4 h
Summary of the method: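 Low-passage Jurkat T cells (100000 per 0.5 mL) were pretreated 2 h with inhibitor (5 or 25 μM, 1% DMSO; control 1% DMSO), then given staurosporine 5 μM for 4 or 8 h. Lysates were boiled in SDS/DTT and run on 4–12% Bis-Tris SDS–PAGE, then nitrocellulose, blocked with 2% BSA/TBS-T. Primary antibodies (caspase 3, PARP, caspase 6, lamin A/C; 1:1000, overnight 4 °C) were followed by fluorescent secondaries. Bands were quantified from 700/800 nm scans.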

caspase 8 = caspase 8 (Homo sapiens, UniProt Q14790); experiment: kobs/I inhibition parameter of AOMK inhibitors; type: biochemical; settings: substrate Ac-LEHD-ACC 100 μM, 37 °C
Summary of the method: (§1)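 Recombinant human caspases 8, 9 or 10 were active-site titrated with zVAD-fmk and preactivated 15 min at 37 °C. Buffer: sucrose/PIPES/NaCl/EDTA/DTT, pH 7.2–7.4, plus 0.75 M sodium citrate to dimerise. Inhibitor dilutions were mixed with substrate and held 15 min at 37 °C before enzyme addition. Fluorescence (ex 355/em 460 nm) was followed 30 min; pseudo-first-order kobs/I from ≥3 experiments, mean ± SD.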

caspase 9 = target: T2, caspase 9 (Homo sapiens, UniProt P55211); experiment: kobs/I inhibition parameter of AOMK inhibitors; type: biochemical; settings: substrate Ac-LEHD-ACC 100 μM, 37 °C
T2 sequence (P55211 1-315 limits assumed): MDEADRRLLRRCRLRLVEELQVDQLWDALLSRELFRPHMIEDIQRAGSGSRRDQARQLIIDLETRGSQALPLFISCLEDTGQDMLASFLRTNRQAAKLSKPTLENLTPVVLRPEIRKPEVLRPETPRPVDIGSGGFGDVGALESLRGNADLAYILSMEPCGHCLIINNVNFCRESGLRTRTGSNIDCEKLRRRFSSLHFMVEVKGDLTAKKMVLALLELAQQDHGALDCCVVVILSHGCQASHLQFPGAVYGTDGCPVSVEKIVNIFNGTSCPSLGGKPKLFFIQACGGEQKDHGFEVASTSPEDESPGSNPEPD
T2 sequence (P55211 331-416 limits assumed): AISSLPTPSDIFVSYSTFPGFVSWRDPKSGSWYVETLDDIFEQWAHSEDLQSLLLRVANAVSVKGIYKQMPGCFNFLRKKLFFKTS
Summary of the method: as §1

caspase 10 = target: T3, caspase 10 (Homo sapiens, UniProt Q92851); experiment: kobs/I inhibition parameter of AOMK inhibitors; type: biochemical; settings: substrate Ac-LEHD-ACC 100 μM, 37 °C
T3 sequence (Q92851 220-415 limits assumed): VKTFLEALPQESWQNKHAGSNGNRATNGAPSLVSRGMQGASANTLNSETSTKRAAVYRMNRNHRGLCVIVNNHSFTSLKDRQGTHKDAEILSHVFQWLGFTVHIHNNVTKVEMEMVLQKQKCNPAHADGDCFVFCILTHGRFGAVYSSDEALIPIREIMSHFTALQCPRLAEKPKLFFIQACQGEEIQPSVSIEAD
T3 sequence (Q92851 416-521 limits assumed): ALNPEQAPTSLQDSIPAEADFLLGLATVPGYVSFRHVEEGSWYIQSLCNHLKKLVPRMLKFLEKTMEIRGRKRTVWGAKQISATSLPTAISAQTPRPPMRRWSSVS
Summary of the method: as §1

[3] = test system: lamin A processing in staurosporine-treated Jurkat T cells; experiment: mass cytometry, anti-lamin A; type: cell-based, human; settings: inhibitor 5 or 25 μM, 2 h preincubation, staurosporine 5 μM, 4 h
Summary of the method: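 Jurkat T cells (1,000,000 per 0.5 mL) were pretreated 2 h with inhibitor (5 or 25 μM), then given staurosporine 5 μM for 4 h. Cells were fixed in 4% PFA (20 min, 4 °C), Perm-S permeabilised and stained 2 h RT with metal-tagged antibodies (lamin A 142Nd, cleaved PARP 143Nd, caspase 6 159Tb, cleaved caspase 3 172Yb). Ir191/193 DNA stain followed; CyTOF acquisition within 12 h.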

caspase 6 [4] = target: T1, caspase 6; experiment: kinetic of AIE substrates; type: biochemical; settings: caspases 3 and 6 at 10 nM or 50 nM, ex 312/em 450 nm, 30 min
Summary of the method: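 Recombinant human caspases 3 and 6 were active-site titrated with zVAD-fmk and used at 10 or 50 nM. Buffer: 10% w/v sucrose, 20 mM PIPES, 10 mM NaCl, 1 mM EDTA, 10 mM DTT, pH 7.2–7.4. Enzyme was preincubated 15 min, then added to AIE substrates from DMSO at varied final concentrations, 37 °C. Relative hydrolysis rate came from the linear fluorescence segment. At least three replicates, mean ± SD.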

caspase 8, sequence (Q14790 217-374 limits assumed): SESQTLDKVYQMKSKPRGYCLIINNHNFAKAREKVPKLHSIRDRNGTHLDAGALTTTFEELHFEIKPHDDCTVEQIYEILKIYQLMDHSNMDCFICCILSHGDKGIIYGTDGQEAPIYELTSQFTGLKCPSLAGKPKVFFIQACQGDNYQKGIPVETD
caspase 8, sequence (Q14790 385-479 limits assumed): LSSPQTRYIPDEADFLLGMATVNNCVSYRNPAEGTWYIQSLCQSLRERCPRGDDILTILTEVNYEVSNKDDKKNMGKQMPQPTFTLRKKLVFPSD

| Substance | potency toward caspase 6 (kobs/I, in words) (caspase 6 [1]) | prevention of lamin A cleavage (western blot) [2] | inhibition of apical caspase 8 (in words) (caspase 8) | inhibition of apical caspase 9 (in words) (caspase 9) | inhibition of apical caspase 10 (in words) (caspase 10) | effect on lamin A processing (mass cytometry) [3] | selectivity for caspase 6 over caspase 3 (AIE substrate hydrolysis) (caspase 6 [4]) |
| --- | --- | --- | --- | --- | --- | --- | --- |
| Ac-EVEhFD-AOMK | most potent inhibitors of caspase 6 | only partially effective in preventing lamin A cleavage | – | – | – | – | – |
| Ac-hFVEID-AOMK | most potent inhibitors of caspase 6 | largely prevent lamin A | poor inhibitor | poor inhibitor | poor inhibitor | efficiently block lamin A processing | – |
| Ac-EVEID-K(T PE )-NH2 [Ac-EVEID-K-TPE] | – | – | – | – | – | – | very high selectivity over caspase 3 |
| Ac-EVEID-AOMK | – | only partially effective in preventing lamin A cleavage | – | – | – | – | – |
